# Test results from PubChem BioAssay.
# The list shows a part of the results. Values without a mark were called inactive. Active and inactive are the calls of the source.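 Rule for the calls, unless noted: active = mean activation across triplicate tests above the threshold derived from the earlier primary screen (cut at about 5.5% in these data); inactive = the rest.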
# Tests used:
# [1] = target: Oxysterols receptor LXR-beta (Homo sapiens) (UniProt P55055); experiment: LXR agonists, Gal4 luciferase reporter, confirmation, counter-screen for hcDAF-12 agonist project, cell-based, luminescence, HEK293, H. contortus campaign (AID 743027;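 active = mean percent activation of the reporter above a cutoff set as the average over tested compounds plus their standard deviation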); details: HEK293 Gal4-LXR tk-luc reporter, 24 h, at 6.8 µM, hits give high values, normalized: DMSO 0%, positive control 100%
# Procedure, shortened: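 material = Gal4-LXR and tk-luc reporter transfected HEK293 cells | benchmarks = DMSO low control, positive-control high control | compound dosing = one nominal 6.8 µM dose, 0.68% DMSO | repeats = three replicates per compound | times = 24 h compound exposure at 37 °C, 5% CO2 | detection = One-Glo luciferase luminescence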
# [2] = system: Nuclear hormone receptor DAF-12 (Haemonchus contortus); experiment: H. contortus DAF-12 receptor agonists, confirmation, cell-based, luminescence, HEK293, lit1-tk-luc, triplicate (AID 743032); details: HEK293 hcDAF-12 lit1-tk-luc reporter, at 6.8 µM, hits give high values, % of Δ7-dafachronic acid response;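 note: 0% = DMSO only wells and 100% = 3 µM Δ7-dafachronic acid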
# Chain of Oxysterols receptor LXR-beta (Homo sapiens) (P55055 whole entry, looked up, the tested form may be a part): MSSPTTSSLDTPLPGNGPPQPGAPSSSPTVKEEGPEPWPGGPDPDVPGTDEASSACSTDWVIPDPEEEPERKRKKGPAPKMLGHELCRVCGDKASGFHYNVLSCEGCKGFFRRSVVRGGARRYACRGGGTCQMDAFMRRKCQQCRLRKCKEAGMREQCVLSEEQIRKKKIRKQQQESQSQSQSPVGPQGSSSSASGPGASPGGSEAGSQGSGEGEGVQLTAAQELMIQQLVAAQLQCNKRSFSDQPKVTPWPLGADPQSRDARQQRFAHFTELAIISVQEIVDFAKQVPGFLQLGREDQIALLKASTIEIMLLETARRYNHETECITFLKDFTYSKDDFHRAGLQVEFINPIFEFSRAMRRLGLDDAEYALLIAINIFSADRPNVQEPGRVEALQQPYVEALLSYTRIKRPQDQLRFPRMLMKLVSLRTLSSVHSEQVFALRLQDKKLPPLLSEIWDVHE
SMILES,activation [1] [%],activation [2]
N#Cc1c(NC(=O)C2CCCO2)sc2c1CCCCC2 (centres undefined),1.18,6.65% (active)
CCc1cc2c(=O)c(-c3ccon3)c(N)oc2cc1OC,0.84,6.18% (active)
O=C(N/N=C\C1CC=CCC1)c1ccc(Br)o1 (centres undefined),-0.16,0.29%
NS(=O)(=O)c1ccc2nc(NC(=O)CS(=O)(=O)c3ccc(F)cc3)sc2c1,-0.28,3.34%
O=C(NC1CCCCC1)C(c1cc2ccccc2o1)n1c(=O)c(-c2ccco2)nc2ccccc21 (centres undefined),0.03,5.1%
Cc1c(C(=O)Nc2ccccn2)oc2ccc(Br)cc12,1.8,15.4% (active)
COc1ccccc1NC(=O)c1ccc(C)s1,0.6,8.4% (active)
COc1ccc(CNC(=O)c2ccc3oc(C(C)C)nc3c2)cc1,0.72,2.54%
Cc1cccc(-c2nc3ccccc3c(=O)n2NC(=O)Cc2ccc(Cl)cc2)c1,-0.04,0.97%
CCCc1cc(C(=O)Nc2ccc(Cl)cn2)cs1,1.33,4.99%
Cn1ccnc1SCC(=O)Nc1ccc2c(c1)OCCO2,0.85,2.69%
Cc1ccnc(NC(=O)c2ccoc2C)c1,0.3,3.77%
